The values below come from ChEMBL document CHEMBL5055621, “Synthesis and Characterization of the Novel Rodent-Active and CNS-Penetrant P2X7 Receptor Antagonist Lu AF27139” (J Med Chem, 2021).

The target in series [1] is Sodium channel protein type 5 subunit alpha (Homo sapiens, UniProt Q14524). Briefly: Inhibition of human Nav1.5 at 10 uM. The procedure, abridged:
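Human Nav1.5, Cav1.2 and KCNQ1/minK channels were tested at 10 μM.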

The nature of series [2]: Induction of CYP3A4 mRNA expression in human primary hepatocytes at 10 uM. The class given is ADME, cell-based, Hepatocyte. An outline of the steps: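 Human hepatocytes were exposed to 10 μM compound. CYP3A4 mRNA was measured as the relative increase, with rifampin at 10 μM as reference inducer.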
Series [3] deals with Cytochrome P450 2D6 (Homo sapiens, UniProt P10635). Nature of the series: Time dependent inhibition of CYP2D6 (unknown origin) upto 25 uM. The class given is ADME.
Chain of Cytochrome P450 2D6 (P10635 whole entry): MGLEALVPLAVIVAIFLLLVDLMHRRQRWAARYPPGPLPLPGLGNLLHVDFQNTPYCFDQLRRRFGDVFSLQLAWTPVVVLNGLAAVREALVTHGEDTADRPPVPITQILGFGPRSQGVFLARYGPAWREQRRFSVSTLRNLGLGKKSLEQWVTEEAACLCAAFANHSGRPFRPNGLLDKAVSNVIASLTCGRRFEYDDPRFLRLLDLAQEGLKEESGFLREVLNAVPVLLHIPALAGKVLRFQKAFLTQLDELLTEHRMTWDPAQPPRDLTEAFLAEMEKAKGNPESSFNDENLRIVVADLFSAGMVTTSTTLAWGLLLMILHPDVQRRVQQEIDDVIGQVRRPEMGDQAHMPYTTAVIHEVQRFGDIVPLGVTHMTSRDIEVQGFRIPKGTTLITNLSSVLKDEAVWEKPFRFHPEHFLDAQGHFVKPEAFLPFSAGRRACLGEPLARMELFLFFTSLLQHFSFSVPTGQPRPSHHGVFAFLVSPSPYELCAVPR
Series [4] can be described thus: AUC (0 to 8 hr) in male rat at 150 mg/kg, po after 7 days. The arrangement: time 7 day, dose 150 mg/kg, route po. The class given is ADME, organism-based. Conditions: in vivo; call rule not given here. The procedure, abridged: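 Oral dosing in male Sprague-Dawley rats (150−200 g, 7-day acclimation, standard housing) in a 7-day exploratory toxicology study.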
The target of series [5] is T1, P2X purinoceptor 7 (Rattus norvegicus, UniProt Q64663).
T1 sequence (Q64663 whole entry): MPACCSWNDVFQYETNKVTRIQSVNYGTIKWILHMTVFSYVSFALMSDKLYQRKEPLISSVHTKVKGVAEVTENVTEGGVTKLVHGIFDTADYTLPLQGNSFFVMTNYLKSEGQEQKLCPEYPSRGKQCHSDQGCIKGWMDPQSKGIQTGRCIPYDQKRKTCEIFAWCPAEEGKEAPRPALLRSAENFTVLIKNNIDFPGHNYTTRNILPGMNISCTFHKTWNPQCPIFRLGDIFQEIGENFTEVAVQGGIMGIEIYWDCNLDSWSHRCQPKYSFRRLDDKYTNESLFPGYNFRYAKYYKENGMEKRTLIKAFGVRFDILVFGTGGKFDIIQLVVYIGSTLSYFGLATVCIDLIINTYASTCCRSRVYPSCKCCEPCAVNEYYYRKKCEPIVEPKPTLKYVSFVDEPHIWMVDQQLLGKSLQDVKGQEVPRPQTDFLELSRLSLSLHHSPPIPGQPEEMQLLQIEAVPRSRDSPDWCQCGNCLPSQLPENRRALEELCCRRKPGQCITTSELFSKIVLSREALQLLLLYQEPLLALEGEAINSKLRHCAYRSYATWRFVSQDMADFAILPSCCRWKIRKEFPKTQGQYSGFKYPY
Briefly: Antagonist activity at rat P2X7 receptor expressed in HEK293 cells assessed as inhibition of BzATP-induced current at -60 mV by whole cell QPatch electrophysiology. In kind it is cell-based. The procedure, abridged: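 QPatch automated whole-cell recording was done on rat P2X7-HEK293 cells held at −60 mV. External solution contained 0.1 mM MgCl2 and 0.3 mM CaCl2 (pH 7.4); the CsCl/EGTA internal was pH 7.2.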
(In general: Patch clamp records ionic current or voltage across a cell membrane.)

Series [6] is described as follows: Metabolic stability in human hepatocytes assessed as intrinsic clearance at 1 uM measured after 2 hrs. The settings on record: read-out: CLH (converted). The class given is ADME, cell-based, Hepatocyte.
A short description of series [7]: Inhibition of BzATP-induced IL-1beta in mouse primary microglia cells primed with LPS measured after repeated BzATP treatment by microplate reader. In kind it is functional, tissue-based. An outline of the steps:
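Cortical microglia from rat (P3 pups) or mouse were plated 1 day before assay and primed with 3 EU/mL LPS for 3.5 h. Compound was added for 30 min, then BzATP (1 mM) for 30 min at 37 °C. IL-1β was measured by MesoScale assay, normalised to BCA protein, and given as mean ± SD.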

Series [8] can be described thus: Free plasma concentration in rat at 3 mg/kg, po after 1 hr by ex vivo equilibrium dialysis. In kind it is ADME, organism-based. An outline of the steps:
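Male Sprague–Dawley rats were dosed orally at 1–100 mg/kg, and total plasma concentration was measured at 1 and 2 h. This was multiplied by fraction unbound from ex vivo equilibrium dialysis; mean ± SEM, n = 3 animals.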
Background: In equilibrium dialysis only unbound substance equilibrates across the membrane.

Series [9] deals with T2, Cytochrome P450 2C8 (Homo sapiens, UniProt P10632).
T2 sequence (P10632 whole entry): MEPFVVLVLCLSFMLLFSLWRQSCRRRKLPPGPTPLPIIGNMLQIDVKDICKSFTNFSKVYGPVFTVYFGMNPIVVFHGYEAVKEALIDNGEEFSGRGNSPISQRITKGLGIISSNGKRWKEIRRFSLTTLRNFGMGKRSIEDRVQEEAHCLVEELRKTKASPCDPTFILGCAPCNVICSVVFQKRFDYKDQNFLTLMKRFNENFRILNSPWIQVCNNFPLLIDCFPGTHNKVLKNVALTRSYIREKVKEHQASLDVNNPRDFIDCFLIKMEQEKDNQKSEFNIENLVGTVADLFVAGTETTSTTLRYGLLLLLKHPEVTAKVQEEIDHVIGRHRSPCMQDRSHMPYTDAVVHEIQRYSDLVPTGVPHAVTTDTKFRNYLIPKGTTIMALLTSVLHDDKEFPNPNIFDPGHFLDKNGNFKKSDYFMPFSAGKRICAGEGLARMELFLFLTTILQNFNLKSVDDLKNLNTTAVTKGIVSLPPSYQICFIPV
Briefly: Time dependent inhibition of CYP2C8 (unknown origin) upto 25 uM. The class given is ADME.

Series [10] can be described thus: Cmax in female mouse at 100 mg/kg, po administered as single dose. Conditions: in vivo.
Series [11] has as its target T3, Cytochrome P450 1A2 (Homo sapiens, UniProt P05177).
T3 sequence (P05177 whole entry): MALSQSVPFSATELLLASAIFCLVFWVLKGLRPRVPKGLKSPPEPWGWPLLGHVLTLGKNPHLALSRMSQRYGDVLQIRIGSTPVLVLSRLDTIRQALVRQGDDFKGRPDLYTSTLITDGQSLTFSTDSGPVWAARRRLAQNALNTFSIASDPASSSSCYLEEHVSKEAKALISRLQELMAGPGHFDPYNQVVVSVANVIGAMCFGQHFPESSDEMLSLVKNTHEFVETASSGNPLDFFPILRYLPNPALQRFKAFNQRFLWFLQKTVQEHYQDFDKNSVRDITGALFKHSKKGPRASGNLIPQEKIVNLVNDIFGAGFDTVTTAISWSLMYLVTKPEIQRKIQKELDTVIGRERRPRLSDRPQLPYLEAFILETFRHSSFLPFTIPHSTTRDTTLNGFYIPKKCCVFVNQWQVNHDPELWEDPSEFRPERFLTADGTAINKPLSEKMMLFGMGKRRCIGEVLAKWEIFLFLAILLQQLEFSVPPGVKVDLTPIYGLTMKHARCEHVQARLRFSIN
Briefly: Inhibition of CYP1A2 (unknown origin) upto 25 uM. In kind it is ADME.

Each structure is given as a SMILES string.

Chain of Sodium channel protein type 5 subunit alpha (Q14524 whole entry): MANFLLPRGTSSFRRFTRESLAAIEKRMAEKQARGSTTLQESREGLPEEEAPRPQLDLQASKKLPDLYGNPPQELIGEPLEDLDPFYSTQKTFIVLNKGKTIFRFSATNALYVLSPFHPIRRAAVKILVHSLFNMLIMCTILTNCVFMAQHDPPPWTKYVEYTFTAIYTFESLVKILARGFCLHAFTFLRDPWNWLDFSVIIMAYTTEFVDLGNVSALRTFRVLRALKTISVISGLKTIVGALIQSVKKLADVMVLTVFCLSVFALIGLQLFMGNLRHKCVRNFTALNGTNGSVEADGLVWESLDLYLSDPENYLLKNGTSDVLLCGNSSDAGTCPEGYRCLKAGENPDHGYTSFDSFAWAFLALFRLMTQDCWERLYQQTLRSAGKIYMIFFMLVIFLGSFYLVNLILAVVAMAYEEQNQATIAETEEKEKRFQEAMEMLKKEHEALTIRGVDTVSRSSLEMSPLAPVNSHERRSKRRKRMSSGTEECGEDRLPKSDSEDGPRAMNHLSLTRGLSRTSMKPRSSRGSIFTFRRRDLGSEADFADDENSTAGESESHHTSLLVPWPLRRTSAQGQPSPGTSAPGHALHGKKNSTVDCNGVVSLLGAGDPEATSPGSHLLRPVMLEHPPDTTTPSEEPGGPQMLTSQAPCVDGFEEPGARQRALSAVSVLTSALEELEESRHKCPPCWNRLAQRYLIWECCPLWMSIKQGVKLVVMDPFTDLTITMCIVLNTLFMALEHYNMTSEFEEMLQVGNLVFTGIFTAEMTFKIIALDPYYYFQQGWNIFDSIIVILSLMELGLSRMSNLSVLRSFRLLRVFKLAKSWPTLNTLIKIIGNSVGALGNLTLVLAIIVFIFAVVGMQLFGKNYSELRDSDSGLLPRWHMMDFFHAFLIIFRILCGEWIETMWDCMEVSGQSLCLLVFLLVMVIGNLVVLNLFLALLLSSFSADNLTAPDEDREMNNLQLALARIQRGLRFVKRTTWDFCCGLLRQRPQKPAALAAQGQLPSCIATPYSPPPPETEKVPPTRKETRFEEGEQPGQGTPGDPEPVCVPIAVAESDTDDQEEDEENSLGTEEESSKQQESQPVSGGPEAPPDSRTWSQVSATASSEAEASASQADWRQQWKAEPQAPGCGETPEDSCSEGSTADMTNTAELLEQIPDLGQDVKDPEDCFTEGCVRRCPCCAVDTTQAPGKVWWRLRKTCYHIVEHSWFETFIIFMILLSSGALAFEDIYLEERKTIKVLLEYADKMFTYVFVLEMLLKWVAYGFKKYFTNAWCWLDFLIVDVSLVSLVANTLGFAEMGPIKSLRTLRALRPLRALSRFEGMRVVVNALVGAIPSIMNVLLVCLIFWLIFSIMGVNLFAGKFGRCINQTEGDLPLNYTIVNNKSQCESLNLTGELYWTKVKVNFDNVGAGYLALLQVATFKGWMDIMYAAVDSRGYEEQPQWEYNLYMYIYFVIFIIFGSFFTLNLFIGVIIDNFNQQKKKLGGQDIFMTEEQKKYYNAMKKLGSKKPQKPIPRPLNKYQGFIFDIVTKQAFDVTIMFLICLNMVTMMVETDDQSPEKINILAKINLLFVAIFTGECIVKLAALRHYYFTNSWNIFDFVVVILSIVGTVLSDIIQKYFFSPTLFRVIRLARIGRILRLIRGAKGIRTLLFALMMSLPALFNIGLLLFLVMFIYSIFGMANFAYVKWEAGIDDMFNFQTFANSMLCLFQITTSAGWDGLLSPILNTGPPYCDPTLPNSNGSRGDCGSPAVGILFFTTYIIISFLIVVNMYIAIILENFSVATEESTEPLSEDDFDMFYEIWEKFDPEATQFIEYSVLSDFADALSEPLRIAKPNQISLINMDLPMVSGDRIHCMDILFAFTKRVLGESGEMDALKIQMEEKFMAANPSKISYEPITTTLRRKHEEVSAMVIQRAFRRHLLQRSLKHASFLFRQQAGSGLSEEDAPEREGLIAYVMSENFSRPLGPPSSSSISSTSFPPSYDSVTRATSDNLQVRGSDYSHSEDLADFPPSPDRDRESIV

What is called AUC is the area under the concentration-time curve, a measure of exposure. The low end stands for less exposure, the high end for more exposure. A word on the IC50: it is the point on the concentration scale where inhibition reaches its midpoint. As usually defined, the Cmax is the highest concentration seen after dosing. With `O=C(NC[C@H](c1ccc(Cl)cc1)N1CCOCC1)c1sc(-c2ncccn2)nc1C(F)(F)F`, the “inhibition (INH)” value in series [1] and in series [11] was “Not Active” throughout. In series [2], this molecule came in with an Activity of 26.9%. In addition, the TDI result in series [3] and in [9] was “Not Active” each time. The molecule further showed an AUC at 168 h in series [4] of 210 µM·h. The concentration for half-maximal inhibition (IC50) in series [5] is 66 nM; in series [7], 26 nM. Moreover, the CLint scaled at 1 µM in [6] was 14.2 mL/min/kg. Further, the “Cp(f)” value in [8] was found to be 71.2 nM. The molecule also displayed a Cmax in series [10] of 140 µM.
